Assay results as given in ChEMBL document CHEMBL3392986, “Hydroxamic acids block replication of hepatitis C virus” (J Med Chem, 2015).
Activity calls are given as the source filed them. The calls are words filed in the database; no cut-off is given here.

Tests used:
[1] = Cytotoxicity against human HuH7 cells assessed as inhibition of cell viability after 3 days by CellTiter 96 assay
[2] = biological target: Disintegrin and metalloproteinase domain-containing protein 17 (Homo sapiens) (UniProt P78536); assay: Inhibition of human recombinant TACE catalytic domain (215 to 671 aa) expressed in Escherichia coli
Sequence of Disintegrin and metalloproteinase domain-containing protein 17 (Homo sapiens) (P78536 whole entry, the tested form may be a part): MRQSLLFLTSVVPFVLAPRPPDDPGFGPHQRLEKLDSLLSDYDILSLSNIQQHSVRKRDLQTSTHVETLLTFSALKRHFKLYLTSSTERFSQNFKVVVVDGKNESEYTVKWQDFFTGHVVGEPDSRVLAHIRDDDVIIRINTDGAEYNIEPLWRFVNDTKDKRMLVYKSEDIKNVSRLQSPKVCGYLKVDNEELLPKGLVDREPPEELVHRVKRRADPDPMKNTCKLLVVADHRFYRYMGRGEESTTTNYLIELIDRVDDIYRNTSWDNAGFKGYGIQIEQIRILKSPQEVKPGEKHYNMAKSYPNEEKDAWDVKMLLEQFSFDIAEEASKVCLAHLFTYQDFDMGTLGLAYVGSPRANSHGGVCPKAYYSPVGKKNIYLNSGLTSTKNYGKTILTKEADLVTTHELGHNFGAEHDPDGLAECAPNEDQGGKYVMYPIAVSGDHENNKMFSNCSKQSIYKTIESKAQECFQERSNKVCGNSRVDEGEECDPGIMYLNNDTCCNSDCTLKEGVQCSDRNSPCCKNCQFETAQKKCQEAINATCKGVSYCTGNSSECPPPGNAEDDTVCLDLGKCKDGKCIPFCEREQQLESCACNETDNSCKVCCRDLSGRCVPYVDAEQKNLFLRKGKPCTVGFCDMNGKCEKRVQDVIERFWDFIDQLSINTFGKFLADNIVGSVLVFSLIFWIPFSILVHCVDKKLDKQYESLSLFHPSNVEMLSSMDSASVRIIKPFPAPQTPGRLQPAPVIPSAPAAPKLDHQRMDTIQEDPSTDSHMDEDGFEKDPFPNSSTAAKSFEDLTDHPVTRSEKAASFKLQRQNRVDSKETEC

[3] = biological target: Histone deacetylase 4 (Homo sapiens) (UniProt P56524); assay: Inhibition of N-terminal GST-tagged human HDAC4 (amino acids 627 to 1085) expressed in baculovirus expression system assessed as inhibition of fluorophore 7-amino-4-methylcoumarin release by fluorescence assay
Sequence of Histone deacetylase 4 (Homo sapiens) (P56524 whole entry, the tested form may be a part): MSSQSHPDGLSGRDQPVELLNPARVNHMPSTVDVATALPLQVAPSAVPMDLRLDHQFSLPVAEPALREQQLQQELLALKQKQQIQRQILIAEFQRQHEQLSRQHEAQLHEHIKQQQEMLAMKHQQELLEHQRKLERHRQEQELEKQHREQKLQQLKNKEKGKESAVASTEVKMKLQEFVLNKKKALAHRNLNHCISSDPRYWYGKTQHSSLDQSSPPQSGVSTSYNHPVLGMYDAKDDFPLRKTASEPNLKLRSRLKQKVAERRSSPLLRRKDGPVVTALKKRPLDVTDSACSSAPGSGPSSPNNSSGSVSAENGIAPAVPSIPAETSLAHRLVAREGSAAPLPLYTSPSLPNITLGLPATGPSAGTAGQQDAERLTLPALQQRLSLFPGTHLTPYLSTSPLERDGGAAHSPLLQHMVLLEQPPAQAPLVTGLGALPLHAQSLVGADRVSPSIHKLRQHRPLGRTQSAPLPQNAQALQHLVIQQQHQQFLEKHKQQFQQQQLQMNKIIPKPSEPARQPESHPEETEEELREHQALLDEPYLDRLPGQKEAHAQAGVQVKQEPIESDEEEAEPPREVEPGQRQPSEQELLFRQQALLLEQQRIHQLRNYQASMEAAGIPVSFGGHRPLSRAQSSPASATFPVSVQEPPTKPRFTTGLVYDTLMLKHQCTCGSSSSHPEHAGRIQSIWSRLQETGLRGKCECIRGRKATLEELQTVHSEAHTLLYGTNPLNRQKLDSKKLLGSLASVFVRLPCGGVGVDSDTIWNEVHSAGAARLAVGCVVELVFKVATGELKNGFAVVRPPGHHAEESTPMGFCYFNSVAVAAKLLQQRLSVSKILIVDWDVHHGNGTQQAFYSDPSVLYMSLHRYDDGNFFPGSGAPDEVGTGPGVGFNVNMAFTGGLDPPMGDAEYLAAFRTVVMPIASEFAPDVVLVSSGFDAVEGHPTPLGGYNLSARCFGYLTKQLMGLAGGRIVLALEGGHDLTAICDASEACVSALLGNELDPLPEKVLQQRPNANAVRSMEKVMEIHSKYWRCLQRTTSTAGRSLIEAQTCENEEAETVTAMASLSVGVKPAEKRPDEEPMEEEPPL

[4] = biological target: Macrophage metalloelastase (Homo sapiens) (UniProt P39900); assay: Inhibition of human recombinant MMP12 catalytic domain (99 to 271 aa) expressed in Escherichia coli
Sequence of Macrophage metalloelastase (Homo sapiens) (P39900 106-470 limits assumed): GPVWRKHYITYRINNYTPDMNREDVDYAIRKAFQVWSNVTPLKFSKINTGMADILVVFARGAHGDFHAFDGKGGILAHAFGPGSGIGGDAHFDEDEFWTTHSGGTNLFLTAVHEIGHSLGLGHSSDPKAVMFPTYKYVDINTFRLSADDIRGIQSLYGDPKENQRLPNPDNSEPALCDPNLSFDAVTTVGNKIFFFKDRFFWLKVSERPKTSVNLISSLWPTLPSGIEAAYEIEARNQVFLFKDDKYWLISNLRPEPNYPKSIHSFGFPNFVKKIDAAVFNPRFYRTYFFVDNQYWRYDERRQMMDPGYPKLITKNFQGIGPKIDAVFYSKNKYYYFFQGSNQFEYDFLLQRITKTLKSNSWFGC

Hepatitis C virus [5] = assay: Antiviral activity against HCV genotype 1b infected in human Huh7 cells assessed as reduction in viral RNA level at 0.5 uM after 3 days by RT-qPCR; format: functional, Hepacivirus hominis, Huh-7; design: scale not given: the % may be the effect or the level left; conditions: in the assay text read “2 uM” for “0.5 uM”
Summary of the method: (§1)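 Replicon-bearing Huh7 cells, 6 X 10^3 per well, exposed to compound in DMSO or DMSO alone for three days at 37 °C/5% CO2. Replicon RNA quantified by TaqMan Cells-to-CT RT-qPCR with NS5B primers/probe, using GAPDH in parallel wells as reference. Level relative to DMSO-treated cells calculated as 2-∆∆CT. Triplicate wells.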

[6] = biological target: T1, Histone deacetylase 7 (Homo sapiens) (UniProt Q8WUI4); assay: Inhibition of full length N-terminal GST-tagged human HDAC7 (amino acids 518 to end) expressed in baculovirus expression system assessed as inhibition of fluorophore 7-amino-4-methylcoumarin release by fluorescence assay
T1 sequence (whole entry): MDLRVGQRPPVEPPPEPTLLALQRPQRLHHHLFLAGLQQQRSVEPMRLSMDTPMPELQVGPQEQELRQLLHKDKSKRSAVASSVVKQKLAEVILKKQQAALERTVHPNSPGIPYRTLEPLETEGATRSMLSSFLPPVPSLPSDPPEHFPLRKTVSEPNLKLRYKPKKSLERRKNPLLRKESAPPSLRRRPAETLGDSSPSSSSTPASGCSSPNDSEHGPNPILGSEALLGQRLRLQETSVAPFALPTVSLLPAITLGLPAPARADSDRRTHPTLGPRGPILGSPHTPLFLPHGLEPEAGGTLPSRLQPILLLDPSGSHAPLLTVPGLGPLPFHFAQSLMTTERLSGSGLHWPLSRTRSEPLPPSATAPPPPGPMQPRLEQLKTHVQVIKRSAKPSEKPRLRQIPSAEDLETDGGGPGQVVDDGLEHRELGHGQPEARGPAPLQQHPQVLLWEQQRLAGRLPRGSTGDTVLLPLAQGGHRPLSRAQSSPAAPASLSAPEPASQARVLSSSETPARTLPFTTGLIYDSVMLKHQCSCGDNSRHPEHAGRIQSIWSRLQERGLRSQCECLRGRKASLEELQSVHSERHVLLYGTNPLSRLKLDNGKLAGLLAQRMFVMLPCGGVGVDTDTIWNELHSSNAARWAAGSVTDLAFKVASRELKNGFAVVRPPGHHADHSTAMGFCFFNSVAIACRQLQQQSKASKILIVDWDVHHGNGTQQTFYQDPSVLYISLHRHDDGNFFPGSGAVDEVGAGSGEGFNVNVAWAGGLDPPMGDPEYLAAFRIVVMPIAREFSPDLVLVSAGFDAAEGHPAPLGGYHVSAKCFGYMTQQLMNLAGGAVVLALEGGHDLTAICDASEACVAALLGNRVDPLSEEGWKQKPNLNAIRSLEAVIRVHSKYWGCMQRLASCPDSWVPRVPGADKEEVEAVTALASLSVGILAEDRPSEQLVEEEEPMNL

[7] = biological target: Matrix metalloproteinase-9 (Homo sapiens) (UniProt P14780); assay: Inhibition of human recombinant MMP9 catalytic domain (107 to 449 aa) expressed in Escherichia coli
Sequence of Matrix metalloproteinase-9 (Homo sapiens) (P14780 whole entry, the tested form may be a part): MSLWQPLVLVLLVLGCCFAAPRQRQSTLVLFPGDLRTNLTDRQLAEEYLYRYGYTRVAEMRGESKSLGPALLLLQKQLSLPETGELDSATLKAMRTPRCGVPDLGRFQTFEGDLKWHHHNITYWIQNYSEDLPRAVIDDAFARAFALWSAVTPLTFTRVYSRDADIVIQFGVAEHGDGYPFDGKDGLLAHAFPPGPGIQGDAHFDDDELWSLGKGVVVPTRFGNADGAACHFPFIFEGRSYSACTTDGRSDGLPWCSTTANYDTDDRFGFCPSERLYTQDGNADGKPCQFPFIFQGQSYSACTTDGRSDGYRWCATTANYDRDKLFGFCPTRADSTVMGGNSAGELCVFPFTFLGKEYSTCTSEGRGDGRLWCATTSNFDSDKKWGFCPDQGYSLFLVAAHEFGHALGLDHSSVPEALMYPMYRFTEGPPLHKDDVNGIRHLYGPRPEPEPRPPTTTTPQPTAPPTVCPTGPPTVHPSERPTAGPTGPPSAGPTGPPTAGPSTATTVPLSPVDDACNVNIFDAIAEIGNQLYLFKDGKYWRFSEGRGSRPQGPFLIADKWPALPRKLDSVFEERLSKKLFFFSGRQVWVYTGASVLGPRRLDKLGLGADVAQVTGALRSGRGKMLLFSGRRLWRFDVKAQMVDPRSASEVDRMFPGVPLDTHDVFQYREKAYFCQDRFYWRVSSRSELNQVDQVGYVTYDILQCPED

Hepatitis C virus [8] = assay: Antiviral activity against HCV genotype 1b infected in human Huh7 cells assessed as reduction in viral RNA level at 2 uM after 3 days by RT-qPCR; format: functional, Hepacivirus hominis, Huh-7; design: scale not given: the % may be the effect or the level left; summary of the method: as §1
[9] = biological target: Histone deacetylase 3 (Homo sapiens) (UniProt O15379); assay: Inhibition of full length C-terminal His-tagged human HDAC3 expressed in baculovirus expression system assessed as inhibition of fluorophore 7-amino-4-methylcoumarin release by fluorescence assay
Sequence of Histone deacetylase 3 (Homo sapiens) (O15379 whole entry): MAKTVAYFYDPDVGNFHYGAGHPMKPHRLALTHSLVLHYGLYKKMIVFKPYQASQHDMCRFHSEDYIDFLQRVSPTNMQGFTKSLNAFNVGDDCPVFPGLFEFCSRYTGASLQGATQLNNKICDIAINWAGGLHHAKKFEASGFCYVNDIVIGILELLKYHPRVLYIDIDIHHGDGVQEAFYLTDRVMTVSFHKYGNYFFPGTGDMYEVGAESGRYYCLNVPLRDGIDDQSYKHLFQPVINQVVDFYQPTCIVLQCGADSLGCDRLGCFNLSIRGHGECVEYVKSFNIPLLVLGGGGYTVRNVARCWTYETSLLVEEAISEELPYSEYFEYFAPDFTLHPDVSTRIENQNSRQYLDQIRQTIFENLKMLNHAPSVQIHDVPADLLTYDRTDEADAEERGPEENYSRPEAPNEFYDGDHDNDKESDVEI

[10] = biological target: Histone deacetylase 2 (Homo sapiens) (UniProt Q92769); assay: Inhibition of full length C-terminal His-tagged human HDAC2 expressed in baculovirus expression system assessed as inhibition of fluorophore 7-amino-4-methylcoumarin release by fluorescence assay
Sequence of Histone deacetylase 2 (Homo sapiens) (Q92769 whole entry, the tested form may be a part): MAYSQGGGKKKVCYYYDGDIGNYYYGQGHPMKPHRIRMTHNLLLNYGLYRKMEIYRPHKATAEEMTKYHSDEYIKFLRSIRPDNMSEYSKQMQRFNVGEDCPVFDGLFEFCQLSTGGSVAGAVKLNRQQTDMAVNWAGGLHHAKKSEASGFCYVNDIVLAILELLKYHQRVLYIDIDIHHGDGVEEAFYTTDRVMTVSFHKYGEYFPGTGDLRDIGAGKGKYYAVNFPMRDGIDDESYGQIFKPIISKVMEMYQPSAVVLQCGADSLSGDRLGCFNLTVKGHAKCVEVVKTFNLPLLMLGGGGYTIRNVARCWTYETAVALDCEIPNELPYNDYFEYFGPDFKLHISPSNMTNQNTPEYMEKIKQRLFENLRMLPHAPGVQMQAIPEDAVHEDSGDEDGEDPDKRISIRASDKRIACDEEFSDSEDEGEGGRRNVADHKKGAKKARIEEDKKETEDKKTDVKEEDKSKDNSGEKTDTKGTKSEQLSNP

[11] = biological target: Histone deacetylase 9 (Homo sapiens) (UniProt Q9UKV0); assay: Inhibition of full length C-terminal His-tagged human HDAC9 (amino acids 604 to 1066 ) expressed in baculovirus expression system assessed as inhibition of fluorophore 7-amino-4-methylcoumarin release by fluorescence assay
Sequence of Histone deacetylase 9 (Homo sapiens) (Q9UKV0 whole entry, the tested form may be a part): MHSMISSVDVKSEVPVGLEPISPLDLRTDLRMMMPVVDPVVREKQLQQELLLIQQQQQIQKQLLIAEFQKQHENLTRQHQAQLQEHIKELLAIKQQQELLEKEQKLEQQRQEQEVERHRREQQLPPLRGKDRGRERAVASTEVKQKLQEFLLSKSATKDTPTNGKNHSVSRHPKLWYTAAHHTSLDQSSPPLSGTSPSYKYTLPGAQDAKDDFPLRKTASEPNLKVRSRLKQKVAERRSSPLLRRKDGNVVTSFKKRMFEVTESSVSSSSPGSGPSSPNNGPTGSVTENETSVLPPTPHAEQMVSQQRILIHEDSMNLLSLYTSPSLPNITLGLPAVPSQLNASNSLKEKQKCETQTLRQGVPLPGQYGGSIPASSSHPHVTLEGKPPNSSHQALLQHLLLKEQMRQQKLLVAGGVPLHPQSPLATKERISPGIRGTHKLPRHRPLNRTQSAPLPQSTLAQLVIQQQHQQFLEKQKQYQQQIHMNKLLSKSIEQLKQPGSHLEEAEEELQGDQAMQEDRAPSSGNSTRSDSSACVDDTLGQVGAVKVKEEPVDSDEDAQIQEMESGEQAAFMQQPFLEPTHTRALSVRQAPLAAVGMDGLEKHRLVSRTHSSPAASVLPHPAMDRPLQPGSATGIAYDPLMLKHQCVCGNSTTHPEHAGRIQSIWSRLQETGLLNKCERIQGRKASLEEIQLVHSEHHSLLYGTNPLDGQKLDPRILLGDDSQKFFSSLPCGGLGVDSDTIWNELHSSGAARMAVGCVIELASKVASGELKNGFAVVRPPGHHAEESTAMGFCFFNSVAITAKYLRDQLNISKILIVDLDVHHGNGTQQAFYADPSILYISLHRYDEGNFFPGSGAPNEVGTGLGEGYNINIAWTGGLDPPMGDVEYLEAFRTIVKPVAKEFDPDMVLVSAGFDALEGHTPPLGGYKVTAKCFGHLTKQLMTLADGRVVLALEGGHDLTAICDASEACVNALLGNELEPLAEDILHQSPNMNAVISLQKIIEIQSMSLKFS

[12] = biological target: T2, Polyamine deacetylase HDAC10 (Homo sapiens) (UniProt Q969S8); assay: Inhibition of full length N-terminal GST-tagged human HDAC10 (amino acids 1 to 631 ) expressed in baculovirus expression system assessed as inhibition of fluorophore 7-amino-4-methylcoumarin release by fluorescence assay
T2 sequence (whole entry): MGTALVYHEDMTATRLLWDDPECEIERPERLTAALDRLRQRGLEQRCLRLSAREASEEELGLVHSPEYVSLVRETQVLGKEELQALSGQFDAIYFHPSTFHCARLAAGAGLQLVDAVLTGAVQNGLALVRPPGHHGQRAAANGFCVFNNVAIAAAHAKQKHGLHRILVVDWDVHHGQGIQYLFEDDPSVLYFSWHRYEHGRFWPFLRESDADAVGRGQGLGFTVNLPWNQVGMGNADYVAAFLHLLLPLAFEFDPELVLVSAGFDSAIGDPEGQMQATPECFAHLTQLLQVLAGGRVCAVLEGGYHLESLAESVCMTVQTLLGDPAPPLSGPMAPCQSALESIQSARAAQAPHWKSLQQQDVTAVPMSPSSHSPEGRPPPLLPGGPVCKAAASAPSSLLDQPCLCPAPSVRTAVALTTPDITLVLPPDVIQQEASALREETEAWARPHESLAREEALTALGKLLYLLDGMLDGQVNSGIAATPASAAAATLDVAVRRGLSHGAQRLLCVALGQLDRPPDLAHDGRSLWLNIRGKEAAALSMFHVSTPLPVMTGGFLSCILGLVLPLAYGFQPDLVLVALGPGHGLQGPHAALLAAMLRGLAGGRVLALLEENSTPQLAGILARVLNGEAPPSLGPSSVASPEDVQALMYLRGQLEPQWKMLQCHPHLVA

[13] = biological target: Hepatitis C virus serine protease, NS3/NS4A (Hepatitis C virus) (UniProt D2K2A8+A3EZI9); assay: Inhibition of HCV NS3/4A protease; conditions: Hepacivirus hominis
[14] = Therapeutic index, ratio of CC50 for human HuH7 cells to EC50 for HCV genotype 1b infected in human Huh7 cells; conditions: HuH7 cells

- inhibition [2]: inactive
- inhibition [3]: inactive
- inhibition [4]: Active
- inhibition [6]: inactive
- inhibition [7]: Active
- inhibition [9]: inactive
- inhibition [10]: inactive
- inhibition [11]: inactive
- inhibition [12]: inactive
- inhibition [13]: inactive
SMILES: O=C(NO)c1sc2ccccc2c1S(=O)(=O)c1ccccc1
- CC50 at 72 h [1]: 57 µM
- Activity (Hepatitis C virus [5]): 75%
- Activity (Hepatitis C virus [8]): 75%
- selectivity ratio [14]: 93
